A selection: hits, their analogues and other compounds. The true share with any hit is near 4.6%.
RAM network inh: inhibitors of the yeast RAM network, primary screen, dse1pr::URA3 reporter, 5-FOA selection. inhibition, % at 50 µM. S. cerevisiae dse1pr::URA3 reporter, 5-FOA growth OD615, 2 d; analog-sensitive cbk1-as2 kinase mutant strain. 190,000 compounds, 1.8% hits. AID 868, 2007;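 active = inhibition above a set limit, 3 SD over mean compound inhibition, cut at about 8.4% in these data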;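 note: 0% = DMSO-only wells with no growth and 100% = 10 µM 1-NA-PP1 full growth; inhibition rescues growth on 5-FOA so higher OD means more RAM inhibition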
Calb biofilm kill: clotrimazole potentiators killing C. albicans biofilm, primary screen, 4-compound mixtures | 120,000 compounds, 0.02% hits | inhibition, % at 7.6 µM | C. albicans biofilm persisters + clotrimazole, fluorescence viability; primary screen in compound mixtures of four per well | AID 1242, 2008;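 active = inhibition above 30.3% in the primary screen of four-compound pools, then above 30% when the compound was retested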;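 note: compounds exposed to preformed 24 h biofilms for 48 h; 0% = untreated biofilm control and 100% = clotrimazole plus chlorhexidine kill blank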
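Test system: C. albicans biofilms. Buffer or medium: RPMI/MOPS medium, pH 7.0. Timing: 48 h compound exposure at 37 °C. Technique: Alamar Blue fluorescence. Evaluation: percent inhibition of biofilm viability.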
Arbovirus inh: antivirals against arbovirus infection, primary screen, cell-based, full library, 10K replicate subset | arbovirus infection cell-based antiviral screen | inhibition, % at 10 µM | 200,000 compounds, 0.37% hits; in the data active = inhibition above about 30%
p47phox inh: p47phox/p22phox peptide binding inhibitors, primary screen, biochemical, uHTS, NADPH oxidase regulatory subunit; Neutrophil cytosol factor 1 (Homo sapiens), P14598; fluorescence polarization, 2 h; inhibition, % at 24.7 µM; 220,000 compounds, 0.53% hits; AID 1274, 2008;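 active = inhibition above about 30%, limit read from the data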;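 note: 0% = p47phox with labelled peptide and 100% = labelled peptide alone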
Target sequence (P14598 whole entry, looked up): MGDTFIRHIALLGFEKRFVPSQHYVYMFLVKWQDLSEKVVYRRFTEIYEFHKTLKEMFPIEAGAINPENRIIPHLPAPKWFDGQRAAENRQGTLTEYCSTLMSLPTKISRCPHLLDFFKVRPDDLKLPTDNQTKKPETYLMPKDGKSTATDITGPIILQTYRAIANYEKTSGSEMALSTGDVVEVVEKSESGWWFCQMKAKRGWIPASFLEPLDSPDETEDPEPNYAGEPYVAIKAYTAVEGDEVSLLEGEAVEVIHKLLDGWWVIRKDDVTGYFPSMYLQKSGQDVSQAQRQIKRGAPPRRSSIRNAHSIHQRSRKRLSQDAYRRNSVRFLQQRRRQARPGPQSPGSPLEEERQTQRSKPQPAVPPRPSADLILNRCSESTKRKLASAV
WT yeast gro inh: growth inhibition of WT strain, primary screen, mitochondrial fusion inhibitor project, WT and mutant strains, chemical genetic; inhibition, % at 10 µM; 190,000 compounds, 2.1% hits; mitochondrial fusion phenotypic screen; in the data active = inhibition above about 58%; tested in S. cerevisiae
Hck-Nef inh: inhibitors of Nef-activated human Hck kinase, primary screen, biochemical, Z-Lyte FRET, 384-well, Hck-YEEI; 220,000 compounds, 0.68% hits; Tyrosine-protein kinase HCK (Homo sapiens), P08631; Recombinant Hck-YEEI plus Nef, Z-Lyte FRET kinase assay; AID 463187, 2010; inhibition, % at 20 µM;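 active = Hck-Nef kinase inhibition above about 50%, limit read from the data; inactive = inhibition below that limit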;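 note: 0% = DMSO with Hck plus Nef and 100% = Hck alone without Nef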
Numbers without * were called inactive; . = no result given.

SMILES | RAM network inh | Calb biofilm kill | Arbovirus inh | p47phox inh | WT yeast gro inh | Hck-Nef inh
Cc1nc(-c2cccc(NS(=O)(=O)c3ccccc3)c2)cs1 | 0.7 | . | 10.6 | -9.1 | -8.4 | 2.5
CCOCC(=O)Nc1ccc([N+](=O)[O-])cc1C | 1.4 | 13.7 | -0.4 | -1.6 | 1.1 | 13.2
Cc1nc(CN(C)C(=O)c2ccccc2OC2CCN(S(C)(=O)=O)CC2)cs1 | -0.1 | 4.5 | -4.5 | -2.5 | -8.9 | 8.2
Cc1ccc(Sc2ncccc2COC(=O)Nc2c(C)cccc2C)cc1 | 1.6 | . | 10.1 | -13.8 | -16.5 | 0.3
COc1ccc(S(=O)(=O)N2CCC(C(=O)Nc3ccc4c(c3)OCCO4)CC2)cc1OC | 10.8* | . | -8.0 | -7.5 | 2.0 | 1.5
CCc1ccc(/C=N\n2cnnc2)cc1 | . | 20.7 | . | -3.3 | . | 23.8
CCOC(=O)C(C)(C)N(Cc1ccc(Cl)cc1)S(=O)(=O)c1ccc(Cl)c([N+](=O)[O-])c1 | 9.4* | 9.1 | 5.4 | -3.7 | 20.2 | -1.4
CN(c1ccccc1)c1nc2ccsc2c(=O)s1 | 2.3 | . | -5.8 | -13.8 | 10.6 | 0.8
COC(=O)Nc1ccc(S(=O)(=O)N2CCC(C(=O)N(C)C3CCCCC3)CC2)cc1 | 2.4 | 12.0 | 30.4* | -4.2 | 18.7 | 8.8
CCN(CC)c1ccc(NC(=O)c2c(OC)cccc2OC)c(C)c1 | -0.2 | . | 37.9* | -11.2 | -2.4 | 6.2
CC(NC(=O)CCCCCN1C(=O)c2ccccc2C1=O)c1ccc2c(c1)CCCC2 (stereo not given) | 9.1* | . | 14.5 | -4.9 | 24.9 | 2.4
COc1ccccc1OCCCC(=O)Nc1ccc([N+](=O)[O-])cc1Br | 4.4 | 16.4 | 11.6 | -3.5 | -1.8 | 1.8
COC(=O)c1ccc(Cn2nc([N+](=O)[O-])c(Br)c2C)cc1 | . | 13.8 | . | -14.2 | . | 2.5
Cc1cc(O)ccc1Nc1nc(-c2cccs2)cs1 | 1.5 | 17.3 | -25.8 | -14.8 | 22.9 | 57.4*
O=C(c1cnn(C(=O)c2ccccc2)c1)c1ccccc1O | -0.9 | 18.0 | 1.6 | 8.0 | -4.3 | 62.2*
O=C(CSc1ncc(-c2ccc(F)cc2)[nH]1)Nc1cccc(O)c1 | -0.1 | . | 2.7 | -13.1 | 13.2 | 5.5
Cc1cc(CNC(=O)C(C)n2nc(C)c([N+](=O)[O-])c2C)c2ccccc2n1 (stereo not given) | -0.3 | 10.2 | 9.1 | -3.8 | -0.2 | 21.3
COc1ccc2nc(NC(=O)CS(=O)(=O)Cc3ccccc3)sc2c1 | 2.9 | 15.0 | 6.8 | 6.9 | 2.6 | 19.0
O=C1CN(C(=O)/C=C/c2ccccc2F)c2ccccc2N1 | 0.0 | 5.1 | 1.8 | -2.4 | 1.2 | 7.5
Cc1ccc(CNC(=O)Cn2cccc2C(=O)c2ccccc2C)cc1 | 4.6 | 30.6 | -5.4 | -9.6 | -0.7 | -5.2
Cc1sc2nc3c4ccccc4c(NCc4ccco4)nn3c(=O)c2c1C | 4.8 | . | -3.2 | -35.1 | 62.6* | 25.3
Cc1ccc(C)c(-c2cc(C(=O)Nc3nccs3)c3ccccc3n2)c1 | 0.0 | . | 18.4 | -57.4 | 61.3* | 2.6
Cc1[nH]nc2c1-c1nc3ccccc3nc1C(C)(C)C2 | -0.9 | . | 33.3* | -10.0 | 8.3 | 18.0
O=C(COC(=O)Cc1ccc(Cl)cc1Cl)Nc1ccc(OC(F)F)cc1 | 10.0* | 6.2 | -0.3 | -8.0 | 30.0 | -1.1
CC(=O)OC[C@H]1O[C@H](C/C=N/OC[C@@H](O)[C@H]2O[C@@H]3OC(C)(C)O[C@@H]3[C@H]2O)C=C[C@@H]1OC(C)=O | 2.9 | 0.9 | 5.4 | 2.6 | -7.4 | -7.7
SMILES | RAM network inh | Calb biofilm kill | Arbovirus inh | p47phox inh | WT yeast gro inh | Hck-Nef inh
CCOCCCNC(=S)N1CCCN(c2nc3cc(C)ccc3cc2C#N)CC1 | 4.6 | 0.5 | 12.9 | -10.1 | 28.0 | 20.5
O=C(CC1CC2CCC1C2)Nc1nc(-c2ccccn2)cs1 (stereo not given) | 0.0 | 9.6 | -15.4 | -10.6 | 73.9* | 20.3
COc1ccc(C(=O)NC=C2C(=O)OC(C)(C)OC2=O)cc1 | 0.1 | 11.6 | 2.6 | -15.6 | -6.0 | 44.3
CCCCN(CC)C(=O)Cc1ccc(Br)cc1 | -0.9 | 15.5 | -7.8 | 2.0 | 4.0 | -0.5
CNS(=O)(=O)c1cccc(C(=O)OCC(=O)Nc2ccc(-c3nc4ccc(C)cc4s3)cc2)c1 | 11.3* | 14.8 | -9.4 | -52.1 | 9.4 | 18.4
Clc1ccc(N=c2ssnc2Cl)nc1 | -1.2 | 0.8 | -29.3 | -8.2 | 68.5* | 24.1
CCOC(=O)c1c2n(c3ccc(OC(C)=O)cc13)CCC2 | 1.0 | . | 7.8 | 38.3* | -6.6 | 1.9
O=C(NC(=S)Nc1cccc2cnccc12)c1ccccc1 | 1.9 | 14.6 | 3.2 | 0.1 | -2.6 | -8.2
COc1cc(SC)ccc1C(=O)NCc1ccccc1 | 1.9 | 8.8 | -3.5 | 76.8* | -8.1 | 0.9
Cc1oc(C(C)(C)C)cc1C(=O)Nc1cccc(/C=C\C(=O)O)c1 | 6.1 | 16.1 | 18.3 | -14.4 | -11.4 | -6.4
COCCN1CN=C(Nc2nc3ccccc3s2)NC1 | 0.8 | . | 2.5 | -6.0 | -2.5 | 1.5
NC(N)=Nc1nc(C2COc3ccccc3O2)cs1 (stereo not given) | 1.1 | 15.5 | 4.2 | -13.7 | 16.0 | 1.0
S=c1[nH]nc(COc2ccccc2)n1/N=C/C=C/c1ccccc1 | 3.7 | 11.3 | 7.7 | -15.1 | 70.7* | 3.6
Cc1ccc(-n2c(C)cc(C3N=C(N)Nc4nc5ccccc5n43)c2C)c(C)c1 (stereo not given) | 3.1 | . | -9.4 | 30.1* | 26.1 | 1.9
O=c1oc2ccccc2nc1/C=C(\O)c1ccccc1 | . | 17.0 | . | -13.2 | . | 13.2
Cc1cc2c(cc1C)CSC(c1ccccc1OC(=O)C(C)(C)C)SC2 | 4.6 | . | 5.0 | -12.9 | 64.3* | 19.8
O=C(COC(=O)/C=C/c1ccc(Br)o1)NCCCN1CCCC1=O | 4.8 | 16.9 | 15.2 | -0.9 | 12.6 | 4.7
CC(=O)Nc1ccc(NC(=O)Cc2ccc(S(=O)(=O)N3CCCCC3)s2)cc1 | 0.7 | 14.8 | -3.9 | -4.3 | -6.0 | 4.9
CC(=O)Nc1ccccc1/C=C/c1ccc2c(C)cc(C)c(O)c2n1 | -0.2 | 17.1 | -6.9 | -26.8 | 77.3* | 1.0
CCn1c(/C=C/c2c[nH]c3ccccc23)nc2ccccc2c1=O | 5.8 | 31.2 | 0.1 | -7.5 | 4.0 | 9.5
NC(=O)c1c(NC(NC(=O)c2ccco2)C(=O)c2ccc(Cl)cc2)sc2c1CCCC2 (stereo not given) | 1.2 | . | 10.8 | -18.9 | 21.4 | 0.6
CCOC(CCn1c(SCc2cccc([N+](=O)[O-])c2)nc2ccccc2c1=O)OCC | 10.8* | 15.6 | -0.2 | -12.7 | 5.0 | 2.6
FC(F)(F)c1cccc(CNc2ncccc2-c2nc3cc(Cl)ccc3o2)c1 | 8.5* | . | 5.0 | -7.6 | -11.7 | 31.5
O=C(O)C[C@@H]1C(=O)O[C@@H]2C(COC(=O)c3cc(O)c(O)c(O)c3)O[C@@H](OC(=O)c3cc(O)c(O)c(O)c3)[C@@H](OC(=O)c3cc(O)c(O)c4c3[C@H]1[C@H](O)C(=O)O4)[C@H]2OC(=O)c1cc(O)c(O)c(O)c1 (stereo not given in full) | . | 3.2 | . | -70.2 | . | 102.0*

Source: PubChem (several laboratories)
